Laboratory results published in ChEMBL document CHEMBL1127316, “Piperidinyltetralin sigma ligands” (J Med Chem, 1994).

Key:
[1] = tested on: Mus musculus; test: Inhibition of mescaline effects in mice following p.o. administration.; assay type: functional; conditions: po
Procedure, shortened: (§1)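 In mice, antagonism of mescaline-induced effects was tested after oral administration. Potency is an ED50 in mg/kg, calculated as free base weight.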

[2] = tested on: Mus musculus; test: Antimescaline activity in the mouse (administered po); assay type: functional; procedure, shortened: as §1
[3] = species on record: Mus musculus; test: Ability to block the aggressive behavior caused by prolonged isolation in mouse; assay type: functional
Procedure, shortened: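 Mice made aggressive by prolonged isolation; compounds dosed orally (po); blocking of aggressive behaviour scored and ED50 derived in mg/kg, expressed as free base weight; values averaged from three measurements, some single measurements.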

[4] = tested on: Rattus norvegicus; test: In vivo 5-HT2 antagonism of 5-HTP-induced head twitch in rat; assay type: functional
Procedure, shortened: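 Rats given 5-hydroxytryptophan (5HTP) to induce head twitches, a read-out of in vivo 5HT2 antagonism; compounds given orally (po); ED50 in mg/kg as free base weight; values averaged from three measurements, some single measurements.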

[5] = molecular target: Sigma non-opioid intracellular receptor 1 (Cavia porcellus) (UniProt Q60492); test: Binding affinity for sigma receptor of guinea pig whole brain using [3H]-SKF- 100047 radioligand
Sigma non-opioid intracellular receptor 1 (Cavia porcellus), sequence (Q60492 whole entry, looked up): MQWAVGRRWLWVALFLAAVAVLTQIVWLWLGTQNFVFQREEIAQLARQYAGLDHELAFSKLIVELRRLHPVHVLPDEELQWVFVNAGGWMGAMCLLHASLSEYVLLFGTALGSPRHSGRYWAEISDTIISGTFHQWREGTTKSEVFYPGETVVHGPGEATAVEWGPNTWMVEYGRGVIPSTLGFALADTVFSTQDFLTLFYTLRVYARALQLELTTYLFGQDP

[6] = tested on: Rattus norvegicus; test: In vivo antagonism of compound determined by the ability to inhibit 5-HTP-induced head twitch in rat (administered po); assay type: functional
Procedure, shortened: (§2)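 In rats, head twitches were induced with 5-hydroxytryptophan as an in vivo read-out of 5HT2 antagonism. The compound was dosed po, and inhibition of twitching gave an ED50 (mg/kg, free base weight).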

[7] = tested on: Mus musculus; test: Ability to block the aggressive behavior caused by prolonged isolation in mouse (administered po); assay type: functional
Procedure, shortened: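 Mice were made aggressive by prolonged isolation. The compound was given orally, and blockade of the aggressive behavior was scored. ED50 is in mg/kg, expressed as free base weight.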

[8] = tested on: Rattus norvegicus; test: In vivo activity of 5-HTP-induced head twitch in rat as a measure of 5-HT2 antagonism; assay type: functional; procedure, shortened: as §2

| Structure (SMILES) | ED50 [1] | ED50 [2] | other results |
| --- | --- | --- | --- |
| OC1CCc2ccccc2C12CCN(CCc1ccccc1)CC2 (configuration not stated) | > 30 mg/kg | – | – |
| Cl.O=C(CCCN1CCC2(CCc3ccccc3C2=O)CC1)c1ccc(F)cc1 | 0.65 mg/kg | – | – |
| Cl.O=C1c2ccccc2CCC1C1CCN(Cc2ccc(C(F)(F)F)cc2)CC1 (configuration not stated) | – | > 10 mg/kg | – |
| Cl.O=C1c2ccccc2CCC12CCN(Cc1ccc([N+](=O)[O-])cc1)CC2 | > 10 mg/kg | – | – |
| O=C(O)CC(O)C(=O)O.O=C1c2ccccc2CCC12CCN(Cc1ccc(C(F)(F)F)cc1)CC2 | – | > 10 mg/kg | – |
| CC(C)(C)c1ccc(CN2CCC(C3CCc4ccccc4C3=O)CC2)cc1 (configuration not stated) | – | > 10 mg/kg | – |
| O=C(O)CC(O)C(=O)O.O=C1c2ccccc2CCC12CCN(Cc1ccc3ccccc3c1)CC2 | > 10 mg/kg | – | – |
| Cl.O=C1c2cccc(F)c2CCC1C1CCN(CCc2ccccc2)CC1 (configuration not stated) | 6.8 mg/kg | – | – |
| O=C1c2ccc(F)cc2CCC1C1CCN(CCc2ccccc2)CC1 (configuration not stated) | – | 1.9 mg/kg | – |
| Cc1ccc(CN2CCC(C3CCc4ccccc4C3=O)CC2)cc1.O (configuration not stated) | > 10 mg/kg | – | – |
| Cl.O=C1c2ccccc2CCC1C1CCN(Cc2ccc(F)cc2)CC1 (configuration not stated) | – | 10 mg/kg | – |
| Cl.O=C1c2ccccc2CCC12CCN(CCc1ccccc1)CC2 | 10 mg/kg | – | ED50 [3]: 30 mg/kg; ED50 [4]: 10 mg/kg |
| COc1ccc2c(c1)CCC(C1CCN(CCc3ccccc3)CC1)C2=O (configuration not stated) | 6.5 mg/kg | – | – |
| O=C(O)/C=C/C(=O)O.O=C1c2c(F)cc(F)cc2CCC12CCN(CCc1ccccc1)CC2 | > 10 mg/kg | – | – |
| O=C1CCc2ccccc2C12CCN(CCc1ccccc1)CC2 | > 30 mg/kg | – | – |
| CC(C)(C)c1ccc(CN2CCC3(CCc4ccccc4C3=O)CC2)cc1.Cl | > 10 mg/kg | – | – |

| Structure (SMILES) | ED50 [1] | ED50 [2] | other results |
| --- | --- | --- | --- |
| Br.O=C(CC1CCN(CC2CC2)CC1)c1ccc(F)cc1 | – | 0.35 mg/kg | ED50 [3]: 1.9 mg/kg; ED50 [4]: 1.8 mg/kg; Ki [5]: 10 nM |
| O=C1c2ccc(Cl)cc2CCC12CCN(CCc1ccccc1)CC2 | 10 mg/kg | – | – |
| C[C@@H]1CN(CCCn2c3ccccc3c3ccccc32)C[C@H](C)N1 [RIMCAZOLE] | – | 22 mg/kg | ED50 [3]: 48 mg/kg |
| Cl.O=C1c2ccc(Cl)cc2CCC1C1CCN(CCc2ccccc2)CC1 (configuration not stated) | 5.4 mg/kg | – | – |
| CN1CCC2(CCc3ccccc3C2=O)CC1.Cl | > 10 mg/kg | – | – |
| O=C1c2ccc(F)cc2CCC1C1CCN(Cc2ccccc2)CC1 (configuration not stated) | > 10 mg/kg | – | – |
| Cl.O=C1c2ccccc2CCC12CCN(Cc1ccccc1)CC2 | > 10 mg/kg | – | – |
| COc1ccc(CN2CCC3(CCc4ccccc4C3=O)CC2)cc1.Cl | – | > 10 mg/kg | – |
| Cl.O=C1c2ccccc2CCC1C1CCN(Cc2ccccc2)CC1 (configuration not stated) | 4.5 mg/kg | – | – |
| Br.CC(C1CC1)N1CCC(C2CCc3ccccc3C2=O)CC1 (configuration not stated) | – | > 30 mg/kg | – |
| Br.O=C1c2ccccc2CCC1C1CCN(CC2CC2)CC1 (configuration not stated) | > 10 mg/kg | – | – |
| c1ccc(CN2CCC3(CCCc4ccccc43)CC2)cc1 | – | > 30 mg/kg | ED50 [6]: > 30 mg/kg; ED50 [7]: > 30 mg/kg |
| Cl.O=C1c2ccccc2CCC12CCN(CC1CCCCC1)CC2 | > 10 mg/kg | – | – |
| Cl.O=C1c2ccccc2CCC12CCN(Cc1ccc(F)cc1)CC2 | – | > 10 mg/kg | – |
| Br.O=C1c2ccccc2CCC1C1CCN(CCc2ccccc2)CC1 (configuration not stated) | – | 6.4 mg/kg | – |
| Cl.OC1c2ccccc2CCC12CCN(CCc1ccccc1)CC2 (configuration not stated) | 0.064 mg/kg | – | ED50 [3]: 10 mg/kg; ED50 [8]: 0.07 mg/kg |
